The nature of data set [1]: folding enthalpy; higher = less favourable; fluorescence melt of hairpins on a sequencing array, two-state fit. The settings on record: sodium 0.088 M. The method in brief: (§1)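 Cy3 signals were normalised both to pre-quench Cy3 and to control constructs. They came from library hairpins carrying annealed Cy3 and quencher oligos on a sequenced MiSeq flow cell, imaged in 50 mM Na-HEPES pH 8.0, 25 mM NaCl, in 2.5 °C steps up to 60 °C. Bootstrapped two-state fits gave melting temperature and folding enthalpy, and four replicates were combined by inverse variance. Fitted temperatures were then raised by 9.35 °C to match UV melts.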

Data set [2] can be described thus: melting temperature; fluorescence melt of hairpins on a sequencing array, two-state fit, raised by 9.35 °C to match UV melts. The settings on record: sodium 0.088 M. The method in brief: as §1

Regarding GATCGATCATCGATC ((((((...)))))), the folding enthalpy in data set [1] is -33.2 kcal/mol. The Tm in data set [2] worked out at 50.5 °C.
The like results for GATCGATCCTTCGATC ((((((....)))))) were, in that order, -45.3 kcal/mol and 55.5 °C.
Regarding GATCGATCTCTCGATC ((((((....)))))), the folding enthalpy in data set [1] is -41.2 kcal/mol. Further, the Tm in data set [2] came to 51.4 °C.
Regarding GATCGATTACTCGATC ((((((....)))))), the folding enthalpy in data set [1] is -47.6 kcal/mol. Moreover, the Tm in data set [2] was found to be 51 °C.
Consider GATCGATTCTCGATC ((((((...)))))), for which the folding enthalpy in data set [1] was -38.8 kcal/mol. Moreover, in data set [2], the Tm was determined as 53.3 °C.
As to GATCGATTGGTCGATC ((((((....)))))), in data set [1], the folding enthalpy was -37.6 kcal/mol. The Tm in data set [2] worked out at 53.2 °C.
As to GATCGCAATCGCGATC ((((((....)))))), the folding enthalpy in data set [1] is -32.2 kcal/mol. Moreover, in data set [2], the Tm came to 67.9 °C.
For GATCGCACACGCGATC ((((((....)))))) the same measures were -38 kcal/mol and 68.2 °C.
The like results for GATCGCACGGGCGATC ((((((....)))))) were, in that order, -30.9 kcal/mol and 67.1 °C.
For the sequence GATCGCACTCGCGATC ((((((....)))))), the folding enthalpy in data set [1] was -34.7 kcal/mol. Moreover, in data set [2], the Tm was 68.4 °C.
Turning to GATCGCAGGCGCGATC ((((((....)))))), in data set [1], the folding enthalpy is -35.1 kcal/mol. Further, the Tm in data set [2] worked out at 68.3 °C.
The like results for GATCGCATAAGCGATC ((((((....)))))) were, in that order, -32.5 kcal/mol and 69.2 °C.
For GATCGCCAACGCGATC ((((((....)))))) the same measures were -36.6 kcal/mol and 62.9 °C.
The like results for GATCGCCACAGCGATC ((((((....)))))) were, in that order, -38.2 kcal/mol and 68.8 °C.
Regarding GATCGCCAGAGCGATC ((((((....)))))), the folding enthalpy in data set [1] was -37.6 kcal/mol. The Tm in data set [2] was determined as 68.3 °C.
Turning to GATCGCCAGGGCGATC ((((((....)))))), the folding enthalpy in data set [1] is -31 kcal/mol. Also, in data set [2], the Tm was found to be 68.3 °C.
For the sequence GATCGCCATTGCGATC ((((((....)))))), in data set [1], the folding enthalpy is -38 kcal/mol. In addition, in data set [2], the Tm is 67.5 °C.
Regarding GATCGCCCAGGCGATC ((((((....)))))), in data set [1], the folding enthalpy is -25.1 kcal/mol. The Tm in data set [2] worked out at 68.2 °C.
The like results for GATCGCCCCAGCGATC ((((((....)))))) were, in that order, -33.5 kcal/mol and 68.5 °C.
For GATCGCCCGAGCGATC ((((((....)))))) the same measures were -37.4 kcal/mol and 67.5 °C.
Turning to GATCGCCGAAAGGCTATC (((.(((....))).))), in data set [1], the folding enthalpy is -20.4 kcal/mol. In data set [2], the Tm is 42.1 °C.
For GATCGCCGAGCGATC ((((((...)))))) the same measures were -32.5 kcal/mol and 67.3 °C.
For GATCGCCGGAGCGATC ((((((....)))))) the same measures were -31.6 kcal/mol and 68.9 °C.
As for GATCGCCGGCGCGATC ((((((....)))))), the folding enthalpy in data set [1] is -34.1 kcal/mol. The Tm in data set [2] was determined as 61.1 °C.
For GATCGCCGGGCGATC ((((((...)))))), the folding enthalpy in data set [1] was -31.1 kcal/mol. Moreover, the Tm in data set [2] was found to be 67.8 °C.
GATCGCCGTAGCGATC ((((((....)))))): the folding enthalpy in data set [1] was -45 kcal/mol. Besides, the Tm in data set [2] is 69.2 °C.
The like results for GATCGCCTATGCGATC ((((((....)))))) were, in that order, -31.6 kcal/mol and 68.1 °C.
In the case of GATCGCCTCTGCGATC ((((((....)))))), the folding enthalpy in data set [1] was -37 kcal/mol. For the same sequence, the Tm in data set [2] worked out at 66.5 °C.
For GATCGCCTGTGCGATC ((((((....)))))) the same measures were -36.7 kcal/mol and 66.8 °C.
The like results for GATCGCGAAAGCGCATC ((((((....))).))) were, in that order, -15.3 kcal/mol and 51.4 °C.
The like results for GATCGCGAAAGCGGAATC ((((((....)))..))) were, in that order, -10.9 kcal/mol and 34.8 °C.
For the sequence GATCGCGAGGGCGATC ((((((....)))))), the folding enthalpy in data set [1] is -38 kcal/mol. For the same sequence, the Tm in data set [2] came out at 68 °C.
As for GATCGCTCACGCGATC ((((((....)))))), the folding enthalpy in data set [1] was -41.2 kcal/mol. The Tm in data set [2] is 67.8 °C.
The like results for GATCGCTCCCGCGATC ((((((....)))))) were, in that order, -34.3 kcal/mol and 67.8 °C.
GATCGCTCCGGCGATC ((((((....)))))): the folding enthalpy in data set [1] is -39.2 kcal/mol. The Tm in data set [2] came out at 68.4 °C.
Regarding GATCGCTCTGCGATC ((((((...)))))), the folding enthalpy in data set [1] was -41.8 kcal/mol. In data set [2], the Tm is 68.5 °C.
For GATCGCTGACGCGATC ((((((....)))))) the same measures were -36.5 kcal/mol and 66.7 °C.
In the case of GATCGCTGCGGCGATC ((((((....)))))), the folding enthalpy in data set [1] was -38.9 kcal/mol. Moreover, the Tm in data set [2] worked out at 68.9 °C.
